# Assay results of several laboratories.
# Compare with care: the assays were run in different laboratories.
Compound,target or system,assay,system,setting,measurement,result
O=C(c1ccc(F)cc1)c1c[nH]c2ncc(-c3ccnc(N4CCNCC4)c3)cc12,MRC5,"cell growth or viability, MTT",,"10 µM, 48 h",viability,90.1%
O=c1c2ccccc2[se]n1-c1ccccc1,MRC5,"cell growth or viability, MTT",,"125 µM, 72 h",inhibition,56%
[O-][N+]1=C(c2ccc(Cl)cc2)C2=NCCN2c2ccccc21,Bacteroides fragilis,microbial growth,,,MIC50,≤ 0.06 µg/mL
CN[C@H](CC(C)C)C(=O)N[C@H]1C(=O)N[C@@H](CC(N)=O)C(=O)N[C@H]2C(=O)N[C@H]3C(=O)N[C@H](C(=O)N[C@H](C(=O)O)c4cc(O)cc(O)c4-c4cc3ccc4O)[C@H](O)c3ccc(c(Cl)c3)Oc3cc2cc(c3O[C@@H]2O[C@H](CO)[C@@H](O)[C@H](O)[C@H]2O[C@H]2C[C@](C)(N)[C@H](O)[C@H](C)O2)Oc2ccc(cc2Cl)[C@H]1O,Bacteroides fragilis,"microbial growth, agar dilution",,48 h,MIC,> 16 µg/mL
Nc1ccn(C[C@@H](CO)OCP(=O)(O)O)c(=O)n1,Human alphaherpesvirus 1,cytopathic effect,HEL,,EC50,2000 nM
COc1ccc(C(=O)c2c[nH]c3ncc(-c4ccc(N5CCN(C(=O)OC(C)(C)C)CC5)nc4)cc23)cc1,MRC5,"cell growth or viability, MTT",,"10 µM, 48 h",viability,80.2%
OC(Cn1cncn1)(Cn1cncn1)c1ccc(F)cc1F,Aspergillus niger,microbial growth,ATCC16404,,MIC,128 µg/mL
CCCCCOc1ccc(-c2cc(-c3ccc(C(=O)N[C@H]4C[C@@H](O)[C@@H](O)NC(=O)[C@@H]5[C@@H](O)[C@@H](C)CN5C(=O)[C@H]([C@H](O)CC(N)=O)NC(=O)[C@H]([C@H](O)[C@@H](O)c5ccc(O)c(OS(=O)(=O)O)c5)NC(=O)[C@@H]5C[C@@H](O)CN5C(=O)[C@H]([C@@H](C)O)NC4=O)cc3)no2)cc1,Lodderomyces parapsilosis,biofilm formation,,16 µg/mL,inhibition,49%
